Measurements reported in ChEMBL document CHEMBL3044914, “Synthesis of novel 12-aryl-8,9,10,12-tetrahydrobenzo[a]xanthene-11-thiones and evaluation of their biocidal effects” (2012).
In brackets after ≈: the same amount, converted by molar mass.

Legend:
Spodoptera litura [1] = assay: Insect growth regulatory activity against Spodoptera litura third-instar larvae assessed as normal adult level at 0.1% measured after 24 hr post compound treatment by leaf-dip method; type: functional
Spodoptera litura [2] = assay: Insecticidal activity against Spodoptera litura third-instar larvae exposed to 0.1% compound on ventral side of larvae assessed as mortality after 24 hr post compound treatment by contact method; type: functional
Summary of the method: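 Topical treatment of third-instar larvae aged 7 ± 1 day. Each treatment was run in triplicate with solvent as control. Mortality was recorded after 24 h.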

Spodoptera litura [3] = assay: Insect growth regulatory activity against Spodoptera litura third-instar larvae assessed as growth inhibition index at 0.1% measured after 24 hr post compound treatment by leaf-dip method; type: functional
Athelia rolfsii = assay: Antifungal activity against Athelia rolfsii by food poison technique; type: functional; settings: Agroathelia rolfsii; read-out: ED50 (the source's name)
Spodoptera litura [4] = assay: Insect growth regulatory activity against Spodoptera litura third-instar larvae assessed as mortality at 0.1% measured after 24 hr post compound treatment by leaf-dip method; type: functional
Summary of the method: (§1)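 Third-instar larvae were reared on artificial diet, newly moulted and pre-weighed at 30–40 mg. The 0.1% solution was a stock, applied at different concentrations. Leaves on moistened filter paper in Petri dishes were sprayed with the test solution and dried. Ten larvae were placed per dish, in triplicate, with carrier-solvent controls. Larval weight, mortality, pupation, deformed pupae, intermediates, adult emergence and deformed adults were recorded after 24 h.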

[5] = Inhibition of soil urease assessed as urea-N level at 1% compound level measured after 27 hr; settings: concentration not given here
Summary of the method: (§2)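 Soil from cultivated institute farm fields, 50 g air-dried per beaker, moisture kept daily with distilled water. Compound in acetone added at 1% of applied urea-N (0.1 mg); urea-alone control; completely randomized design, three replicates. 5 g samples taken at 9 and 27 h, extracted with 1 M sodium sulfate containing phenyl mercuric acetate to stop hydrolysis; urea-N estimated.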

Spodoptera litura [6] = assay: Insect growth regulatory activity against Spodoptera litura third-instar larvae assessed as abnormal or dead larva level at 0.1% measured after 24 hr post compound treatment by leaf-dip method; type: functional; summary of the method: as §1
[7] = Inhibition of soil urease assessed as urea-N level at 1% compound level measured after 9 hr; settings: concentration not given here; summary of the method: as §2
Spodoptera litura [8] = assay: Insecticidal activity against Spodoptera litura third-instar larvae fed on 0.1% compound pre-treated castor leaves assessed as mortality after 24 hr post compound treatment by feeding method; type: functional
Summary of the method: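 Castor leaf was dipped for 2 s in a 0.1% solution, air-dried and placed on moist filter paper in 9 cm Petri plates. Third-instar larvae aged 7 ± 1 day were prestarved 4 h and released singly into each plate. There were thirty replications per treatment, with a solvent control. Mortality was scored at 24 h.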

Alternaria porri = assay: Antifungal activity against Alternaria porri by food poison technique; type: functional; settings: read-out: ED50 (the source's name)
Fusarium oxysporum = assay: Antifungal activity against Fusarium oxysporum by food poison technique; type: functional; settings: read-out: ED50 (the source's name)
Macrophomina phaseolina = assay: Antifungal activity against Rhizoctonia bataticola by food poison technique; type: functional; settings: read-out: ED50 (the source's name)
Spodoptera litura [9] = assay: Insect growth regulatory activity against Spodoptera litura third-instar larvae assessed as abnormal pupa or dead pupa level at 0.1% measured after 24 hr post compound treatment by leaf-dip method; type: functional; summary of the method: as §1

Row | SMILES | Activity (Spodoptera litura [1]) [%] | mortality (Spodoptera litura [2]) [%] | growth inhibition (GI) (Spodoptera litura [3]) [%] | EC50 (Athelia rolfsii) [µg/mL] | mortality (Spodoptera litura [4]) [%] | inhibition [5] [%] | Activity (Spodoptera litura [6]) [%] | inhibition [7] [%] | mortality (Spodoptera litura [8]) [%] | EC50 (Alternaria porri) [µg/mL] | EC50 (Fusarium oxysporum) [µg/mL] | EC50 (Macrophomina phaseolina) [µg/mL] | Activity (Spodoptera litura [9]) [%]
1 | CC1(C)CC(=S)C2=C(C1)Oc1ccc3ccccc3c1C2c1ccc(Cl)cc1 (centres undefined) | 30 | 30 | 70 | 280 (≈ 692 µM) | 40 | 18 | 10 | 35 | 40 | 311 (≈ 767 µM) | 245 (≈ 606 µM) | 334 (≈ 825 µM) | 20
2 | CC1(C)CC(=S)C2=C(C1)Oc1ccc3ccccc3c1C2c1ccc(F)cc1 (centres undefined) | 50 | 10 | 50 | 358 (≈ 922 µM) | 0 | 0 | – | -3 | 40 | 199 (≈ 511 µM) | 260 (≈ 670 µM) | 345 (≈ 888 µM) | 0
3 | Cc1ccc(C2C3=C(CC(C)(C)CC3=S)Oc3ccc4ccccc4c32)cc1 (centres undefined) | 50 | 10 | 50 | 321 (≈ 834 µM) | 30 | 12 | 10 | 33 | 20 | 385 (≈ 1000 µM) | 410 (≈ 1070 µM) | 489 (≈ 1270 µM) | 10
4 | CC1(C)CC(=S)C2=C(C1)Oc1ccc3ccccc3c1C2c1ccc2ccccc2c1 (centres undefined) | 70 | 0 | 30 | 199 (≈ 473 µM) | 0 | 3 | 20 | 1 | 80 | 165 (≈ 393 µM) | 189 (≈ 448 µM) | 244 (≈ 580 µM) | 10
5 | COc1ccc(C2C3=C(CC(C)(C)CC3=S)Oc3ccc4ccccc4c32)cc1 (centres undefined) | 60 | 0 | 40 | 365 (≈ 912 µM) | 10 | -4 | 10 | 5 | 10 | 406 (≈ 1010 µM) | 279 (≈ 697 µM) | 478 (≈ 1190 µM) | 20
6 | CCCCC(O)(Cn1cncn1)c1ccc(Cl)cc1Cl (centres undefined) [HEXACONAZOLE] | – | – | – | 13 (≈ 41.2 µM) | – | – | – | – | – | 25.5 (≈ 81.3 µM) | 20.6 (≈ 65.4 µM) | 334 (≈ 1060 µM) | –
7 | CC1(C)CC(=S)C2=C(C1)Oc1ccc3ccccc3c1C2c1cccc(Br)c1 (centres undefined) | 0 | 30 | 100 | 478 (≈ 1060 µM) | 50 | 6 | 50 | 15 | 10 | 321 (≈ 714 µM) | 310 (≈ 689 µM) | 475 (≈ 1060 µM) | –
8 | COc1ccccc1C1C2=C(CC(C)(C)CC2=S)Oc2ccc3ccccc3c21 (centres undefined) | 40 | 15 | 60 | 324 (≈ 810 µM) | 30 | 6 | 20 | 24 | 30 | 418 (≈ 1040 µM) | 336 (≈ 838 µM) | 484 (≈ 1210 µM) | 10
9 | CC1(C)C(C=C(Cl)Cl)C1C(=O)OC(C#N)c1cccc(Oc2ccccc2)c1 (stereo not drawn) [ALPHA-CYPERMETHRIN] | – | 100 | – | – | – | – | – | – | – | – | – | – | –
10 | CC1(C)CC(=S)C2=C(C1)Oc1ccc3ccccc3c1C2c1cccs1 (centres undefined) | 65 | 0 | 35 | 457 (≈ 1210 µM) | 15 | -8 | 0 | 4 | 10 | 456 (≈ 1210 µM) | 375 (≈ 997 µM) | 590 (≈ 1570 µM) | 20
11 | COc1cc(C2C3=C(CC(C)(C)CC3=S)Oc3ccc4ccccc4c32)ccc1O (centres undefined) | 70 | 0 | 30 | 670 (≈ 1610 µM) | 10 | 12 | 0 | -6 | 10 | 433 (≈ 1040 µM) | 438 (≈ 1050 µM) | 567 (≈ 1360 µM) | 20
12 | S=C1CCCC2=C1C(c1ccccc1)c1c(ccc3ccccc13)O2 (centres undefined) | 50 | 10 | 50 | 500 (≈ 1460 µM) | 40 | 22 | 0 | 47 | 30 | 210 (≈ 613 µM) | 287 (≈ 839 µM) | 438 (≈ 1280 µM) | 10
13 | S=C1CCCC2=C1C(c1cccc(Cl)c1)c1c(ccc3ccccc13)O2 (centres undefined) | 40 | 30 | 60 | 426 (≈ 1130 µM) | 30 | 2 | 20 | 6 | 60 | 268 (≈ 712 µM) | 320 (≈ 850 µM) | 380 (≈ 1010 µM) | 10
14 | CC1(C)CC(=S)C2=C(C1)Oc1ccc3ccccc3c1C2c1ccccc1 (centres undefined) | 35 | 20 | 75 | 525 (≈ 1420 µM) | 50 | 5 | 0 | 5 | 20 | 336 (≈ 906 µM) | 326 (≈ 879 µM) | 570 (≈ 1540 µM) | 15
15 | O=[N+]([O-])c1ccc(C2C3=C(CCCC3=S)Oc3ccc4ccccc4c32)cc1 (centres undefined) | 20 | 0 | 80 | 670 (≈ 1730 µM) | 50 | -1 | 10 | 1 | 70 | 212 (≈ 547 µM) | 358 (≈ 923 µM) | 555 (≈ 1430 µM) | –
16 | S=C1CCCC2=C1C(c1ccccc1Br)c1c(ccc3ccccc13)O2 (centres undefined) | 75 | 50 | 25 | 225 (≈ 535 µM) | 0 | -2 | 20 | 1 | 90 | 136 (≈ 322 µM) | 148 (≈ 352 µM) | 286 (≈ 678 µM) | 5
